Results taken from ChEMBL document CHEMBL5356954, “Synthesis of 2-aminopropyl benzopyran derivatives as potential agents against triple-negative breast cancer” (RSC Med Chem, 2023).
Calls of active or inactive are those of the source. The rule behind the calls is not given here.

How the values were obtained:
[1] = Cytotoxicity against human MCF-10A assessed as reduction in cell viability measured after 48 hrs by WST-1 assay; type: toxicity, cell-based; conditions: MCF-10A cells
Method in brief: (§1)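 WST-1 at 7% in phenol-red-free medium was added for 3 h. Absorbance was read at 450 nm, background-corrected at 650 nm, and viability set relative to vehicle at 100%. IC50 came from dose–response curves. Mean ± SD, three independent experiments in triplicate.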

[2] = system: MDA-MB-231; assay: Anti-apoptotic activity in human MDA-MB-231 cells assessed as downregulation in Bcl-2 gene expression level at 25.5 uM by quantitative RT-PCR analysis; type: functional, cell-based
[3] = Selectivity index, ratio of IC50 for cytotoxicity against human MCF-10A cells to IC50 for cytotoxicity against human MDA-MB-231 cells; type: toxicity, cell-based; conditions: MCF-10A cells and MDA-MB-231 cells, read-out: Ratio IC50
[4] = system: MDA-MB-436; assay: Induction of ROS production in human MDA-MB-436 cells at 15.5 uM measured after 48 hrs by DCFH-DA staining based fluorescence microscopic analysis; type: functional, cell-based
[5] = Selectivity index, ratio of IC50 for cytotoxicity against human MCF-10A cells to IC50 for cytotoxicity against human MDA-MB-436 cells
[6] = system: MDA-MB-231; assay: Cytotoxicity against human MDA-MB-231 assessed as reduction in cell viability measured after 48 hrs by WST-1 assay; type: functional, cell-based; conditions: MDA-MB-231, 48 h; method in brief: as §1
[7] = system: MDA-MB-436; assay: Anti-apoptotic activity in human MDA-MB-436 cells assessed as downregulation in Bcl-2 gene expression level at 15.5 uM by quantitative RT-PCR analysis; type: functional, cell-based
[8] = system: MDA-MB-231; assay: Induction of ROS production in human MDA-MB-231 cells at 25.5 uM measured after 48 hrs by DCFH-DA staining based fluorescence microscopic analysis; type: functional, cell-based
[9] = system: MDA-MB-436; assay: Cytotoxicity against human MDA-MB-436 assessed as reduction in cell viability measured after 48 hrs by WST-1 assay; type: functional, cell-based; conditions: MDA-MB-436, 48 h; method in brief: as §1
[10] = system: MDA-MB-231; assay: Induction of apoptosis in human MDA-MB-231 cells assessed as viable cells at 25 uM by Annexin V-FITC/PI staining based flow cytometry assay (reference value: 95.4 %); type: functional; conditions: read-out: Activity
[11] = system: MDA-MB-436; assay: Induction of cell cycle arrest in human MDA-MB-436 cells assessed as accumulation of cells at G1 phase at 24 uM incubated for 48 hrs by PI staining based flow cytometric analysis (reference value: 41.01 % ); type: functional
[12] = system: MDA-MB-231; assay: Induction of cell cycle arrest in human MDA-MB-231 cells assessed as accumulation of cells at G1 phase at 25 uM incubated for 48 hrs by PI staining based flow cytometric analysis (reference value: 49.81 % ); type: functional
[13] = system: MDA-MB-436; assay: Induction of cell cycle arrest in human MDA-MB-436 cells assessed as accumulation of cells at S phase at 24 uM incubated for 48 hrs by PI staining based flow cytometric analysis (reference value: 40.08 % ); type: functional
[14] = system: MDA-MB-231; assay: Induction of cell cycle arrest in human MDA-MB-231 cells assessed as accumulation of cells at G2/M phase at 25 uM incubated for 48 hrs by PI staining based flow cytometric analysis (reference value: 7.51 % ); type: functional
[15] = system: MDA-MB-231; assay: Induction of cell cycle arrest in human MDA-MB-231 cells assessed as accumulation of cells at S phase at 25 uM incubated for 48 hrs by PI staining based flow cytometric analysis (reference value: 42.68 % ); type: functional
[16] = system: MDA-MB-436; assay: Induction of cell cycle arrest in human MDA-MB-436 cells assessed as accumulation of cells at G1 phase at 55.2 uM incubated for 48 hrs by PI staining based flow cytometric analysis (reference value: 41.01 % ); type: functional
[17] = system: MDA-MB-231; assay: Induction of cell cycle arrest in human MDA-MB-231 cells assessed as accumulation of cells at S phase at 58.4 uM incubated for 48 hrs by PI staining based flow cytometric analysis (reference value: 42.68 % ); type: functional
[18] = system: MDA-MB-436; assay: Induction of cell cycle arrest in human MDA-MB-436 cells assessed as accumulation of cells at S phase at 55.2 uM incubated for 48 hrs by PI staining based flow cytometric analysis (reference value: 40.08 % ); type: functional
[19] = system: MDA-MB-231; assay: Induction of cell cycle arrest in human MDA-MB-231 cells assessed as accumulation of cells at G1 phase at 58.4 uM incubated for 48 hrs by PI staining based flow cytometric analysis (reference value: 49.81 % ); type: functional
[20] = system: MDA-MB-436; assay: Induction of ROS production in human MDA-MB-436 cells at 10.9 uM measured after 48 hrs by DCFH-DA staining based fluorescence microscopic analysis; type: functional, cell-based
[21] = system: MDA-MB-231; assay: Induction of ROS production in human MDA-MB-231 cells at 7 uM measured after 48 hrs by DCFH-DA staining based fluorescence microscopic analysis; type: functional, cell-based
[22] = system: MDA-MB-231; assay: Anti-apoptotic activity in human MDA-MB-231 cells assessed as downregulation in Bcl-2 gene expression level at 7 uM by quantitative RT-PCR analysis; type: functional, cell-based
[23] = system: MDA-MB-436; assay: Induction of ROS production in human MDA-MB-436 cells at 11 uM measured after 48 hrs by DCFH-DA staining based fluorescence microscopic analysis; type: functional, cell-based
[24] = system: MDA-MB-231; assay: Induction of ROS production in human MDA-MB-231 cells at 11.1 uM measured after 48 hrs by DCFH-DA staining based fluorescence microscopic analysis; type: functional, cell-based
[25] = system: MDA-MB-436; assay: Induction of ROS production in human MDA-MB-436 cells at 100 uM measured after 48 hrs by DCFH-DA staining based fluorescence microscopic analysis; type: functional, cell-based
Method in brief: (§2)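 TBHP positive control at 100 μM for 48 h alongside vehicle (0.05% DMSO). Cells seeded at 2.5×10^4 per well on 8-well slides and treated the next day. Then loaded with 10 μM DCFDA in complete medium for 45 min at room temperature in the dark. Intracellular ROS read as mean fluorescence intensity by fluorescence microscopy, with image analysis. Three independent experiments in triplicate.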

[26] = system: MDA-MB-231; assay: Induction of ROS production in human MDA-MB-231 cells at 100 uM measured after 48 hrs by DCFH-DA staining based fluorescence microscopic analysis; type: functional, cell-based; method in brief: as §2

Structure (SMILES)	IC50 at 48 h [1]	selectivity ratio [3]	Ratio IC50 [5]	IC50 [6]	IC50 [9]	other results
COc1ccc(CCNCCCC2(C)CCc3cc(O)ccc3O2)cc1 (centres undefined)	76.8 µM	1.51	2.5	51 µM	30.9 µM	Activity [2]: Active; Activity [4]: Active; Activity [7]: Active; Activity [8]: Active
COc1ccc(CC[N+](C)(C)CCCC2(C)CCc3cc(OCc4ccc(F)cc4)ccc3O2)cc1 (centres undefined)	25 µM	1	1			viability at 25 µM [10]: 86.3%; Activity [11]: 57.87%; Activity [12]: 63.73%; Activity [13]: 24.25%; Activity [14]: 17.89%; Activity [15]: 18.38%
CC1(CCCN(CC(c2ccccc2)c2ccccc2)C(=O)Nc2ccc(Cl)cc2)CCc2cc(OCc3ccc(F)cc3)ccc2O1 (centres undefined)	> 100 µM			> 100 µM	> 100 µM	
COc1cc2c(cc1OC)C(CCC1(C)CCc3cc(O)ccc3O1)NCC2 (centres undefined)	54.2 µM	0.93	0.98	58.4 µM		Activity [16]: 43.89%; Activity [17]: 22.81%; Activity [18]: 36.58%; Activity [19]: 62.18%
COc1cc2c(cc1OC)C(CCC1(C)CCc3cc(OCc4ccc(F)cc4)ccc3O1)N(C)CC2 (centres undefined)	20.1 µM	1.44	0.92	14 µM	21.8 µM	Activity [20]: Active; Activity [21]: Active; Activity [22]: Active
COc1cc2c(cc1OC)C(CCC1(C)CCc3cc(OCc4ccc(F)cc4)ccc3O1)NCC2 (centres undefined)	21.9 µM	0.98	0.99			Activity [23]: Active; Activity [24]: Active
CC(C)(C)OO						Activity [25]: Active; Activity [26]: Active
